Data as given in ChEMBL document CHEMBL1152659, “Removal of the 20-methyl group from 2-methylene-19-nor-(20S)-1alpha,25-dihydroxyvitamin D(3) (2MD) selectively eliminates bone calcium mobilization activity” (Bioorg Med Chem, 2009).

Assays:
[1] = tested on: Rattus norvegicus; assay: Effect on bone calcium mobilization in weanling Sprague-Dawley rat assessed as serum calcium level at 87 pmol/day, ip administered for 4 consecutive days measured 24 hrs after last dose; type: functional
How it was run: (§1)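 Male weanling rats fed 0.47% Ca + AEK oil for 1 wk, then 0.02% Ca for 3 wk, then 0.47% Ca for 1 wk, then 0.02% Ca for 2 wk. Dosing during the final low-Ca week: four i.p. doses about 24 h apart. Serum Ca measured on blood from severed neck 24 h after the last dose; statistics applied.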

[2] = tested on: Rattus norvegicus; assay: Effect on bone calcium mobilization in weanling Sprague-Dawley rat assessed as serum calcium level at 260 pmol/day, ip administered for 4 consecutive days measured 24 hrs after last dose; type: functional; how it was run: as §1
[3] = tested on: Rattus norvegicus; assay: Effect on bone calcium mobilization in weanling Sprague-Dawley rat assessed as serum calcium level at 780 pmol/day, ip administered for 4 consecutive days measured 24 hrs after last dose; type: functional; how it was run: as §1
[4] = tested on: Rattus norvegicus; assay: Effect on intestinal calcium transport in weanling Sprague-Dawley rat assessed as ratio of serosal to mucosal calcium level at 87 pmol/day, ip administered for 4 consecutive days measured 24 hrs after last dose by everted gut sac method; type: functional
How it was run: (§2)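 Same rats and regimen: low/normal Ca diet cycling, then four i.p. doses about 24 h apart during the final 0.02% Ca week. First 10 cm of intestine taken 24 h after the last dose; Ca transport measured by everted gut sac.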

[5] = tested on: Rattus norvegicus; assay: Effect on intestinal calcium transport in weanling Sprague-Dawley rat assessed as ratio of serosal to mucosal calcium level at 260 pmol/day, ip administered for 4 consecutive days measured 24 hrs after last dose by everted gut sac method; type: functional; how it was run: as §2
[6] = tested on: Rattus norvegicus; assay: Effect on intestinal calcium transport in weanling Sprague-Dawley rat assessed as ratio of serosal to mucosal calcium level at 780 pmol/day, ip administered for 4 consecutive days measured 24 hrs after last dose by everted gut sac method; type: functional; how it was run: as §2
[7] = tested on: Rattus norvegicus; assay: Effect on bone calcium mobilization in weanling Sprague-Dawley rat assessed as serum calcium level at 2340 pmol/day, ip administered for 4 consecutive days measured 24 hrs after last dose; type: functional; how it was run: as §1
[8] = target: T1, Vitamin D3 receptor (Rattus norvegicus) (UniProt P13053); assay: Ratio of compound EC50 to [3H]1-alpha,25-(OH)2D3 EC50 for VDR in rat osteosarcoma cells by 24-hydroxylase gene transcriptional activation assay; type: cell-based
T1 sequence (whole entry): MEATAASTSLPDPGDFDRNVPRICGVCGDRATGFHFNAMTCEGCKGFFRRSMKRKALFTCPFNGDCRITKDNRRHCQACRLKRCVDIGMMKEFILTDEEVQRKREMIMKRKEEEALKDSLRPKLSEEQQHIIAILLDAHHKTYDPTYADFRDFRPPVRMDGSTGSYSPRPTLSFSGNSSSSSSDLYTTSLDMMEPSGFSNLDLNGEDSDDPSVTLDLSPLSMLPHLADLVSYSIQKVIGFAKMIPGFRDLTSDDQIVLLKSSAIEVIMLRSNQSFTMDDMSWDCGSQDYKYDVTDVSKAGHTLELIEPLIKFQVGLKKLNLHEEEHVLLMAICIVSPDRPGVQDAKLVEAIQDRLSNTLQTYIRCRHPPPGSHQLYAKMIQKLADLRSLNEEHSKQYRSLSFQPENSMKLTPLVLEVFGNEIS
How it was run: (§3)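 Rat osteosarcoma cells stably transfected with a 24-hydroxylase gene reporter plasmid; luciferase read-out. EC50 from dose–response curves = concentration raising luciferase activity by 50%. Ratio = average of analog EC50 over 1α,25-(OH)2D3 EC50. Duplicates on at least two separate occasions.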

[9] = tested on: HL-60; assay: Ratio of compound ED50 to [3H]1-alpha,25-(OH)2D3 ED50 for induction of differentiation of human HL60 promyelocytes into monocytes after 4 days by NBT reduction assay; type: functional
[10] = target: T2, Vitamin D3 receptor (Rattus norvegicus, UniProt P13053); assay: Displacement of radiolabeled 1-alpha,25-(OH)2D3 from rat recombinant full length VDR
T2 sequence (P13053 whole entry): T1 sequence (whole entry)

[11] = tested on: Rattus norvegicus; assay: Effect on bone calcium mobilization in weanling Sprague-Dawley rat assessed as serum calcium level at 7020 pmol/day, ip administered for 4 consecutive days measured 24 hrs after last dose; type: functional; how it was run: as §1
[12] = tested on: HL-60; assay: Induction of differentiation of human HL60 promyelocytes into monocytes after 4 days by NBT reduction assay; type: functional, cell-based; details: HL-60, 96 h
[13] = tested on: Rattus norvegicus; assay: Effect on intestinal calcium transport in weanling Sprague-Dawley rat assessed as ratio of serosal to mucosal calcium level at 7020 pmol/day, ip administered for 4 consecutive days measured 24 hrs after last dose by everted gut sac method; type: functional; how it was run: as §2
[14] = target: T2, Vitamin D3 receptor; assay: Activity at VDR in rat osteosarcoma cells assessed as induction of 24-hydroxylase reporter gene transcription by luciferase reporter gene assay; type: cell-based; how it was run: as §3
[15] = tested on: Rattus norvegicus; assay: Effect on intestinal calcium transport in weanling Sprague-Dawley rat assessed as ratio of serosal to mucosal calcium level at 2340 pmol/day, ip administered for 4 consecutive days measured 24 hrs after last dose by everted gut sac method; type: functional; how it was run: as §2
[16] = target: T1, Vitamin D3 receptor (Rattus norvegicus); assay: Ratio of compound Ki to [3H]1-alpha,25-(OH)2D3 Ki for rat recombinant full length VDR

C=C1[C@H](O)CC(=C/C=C2\CCC[C@]3(C)[C@@H]([C@@H](C)CCCC(C)(C)O)CC[C@@H]23)C[C@H]1O [DP001]
Activity [1]: 8.4 mg/dL
Activity [2]: 9.3 mg/dL
Activity [3]: 11.1 mg/dL
Ratio [4]: 12.3
Ratio [5]: 11.4
Ratio [6]: 10.9

C=C1/C(=C\C=C2/CCC[C@]3(C)[C@@H]([C@H](C)CCCC(C)(C)O)CC[C@@H]23)C[C@@H](O)C[C@@H]1O [CALCITRIOL]
Activity [7]: 6.9 mg/dL
Activity [1]: 4.6 mg/dL
Activity [2]: 5 mg/dL
Activity [3]: 5.3 mg/dL

C=C1[C@H](O)CC(=C/C=C2\CCC[C@@H]3[C@@H](CCCCC(C)(C)O)CC[C@@H]23)C[C@H]1O
Activity [7]: 6.1 mg/dL
Ratio EC50 [8]: 0.2
Ratio ED50 [9]: 0.15
Ki [10]: 0.1 nM
Activity [1]: 4 mg/dL
Activity [2]: 4.3 mg/dL
Activity [11]: 6.5 mg/dL
EC50 [12]: 0.3 nM
Ratio [4]: 7.2
Ratio [13]: 11.4
Ratio [5]: 2.3
EC50 [14]: 0.06 nM
Ratio [15]: 7.5
Ratio Ki [16]: 1

C=C1[C@H](O)CC(=C/C=C2\CCC[C@]3(C)[C@@H](CCCCC(C)(C)O)CC[C@@H]23)C[C@H]1O
Activity [7]: 5.3 mg/dL
Ratio EC50 [8]: 0.67
Ratio ED50 [9]: 0.35
Ki [10]: 0.2 nM
Activity [1]: 4.3 mg/dL
Activity [2]: 4.6 mg/dL
Activity [11]: 5.1 mg/dL
EC50 [12]: 0.2 nM
Activity [3]: 4.9 mg/dL
Ratio [4]: 5.6
Ratio [13]: 7.8
Ratio [5]: 7.4
EC50 [14]: 0.2 nM
Ratio [15]: 8.8
Ratio Ki [16]: 2
Ratio [6]: 10.2

C=C1[C@H](O)CC(=C/C=C2\CCC[C@@H]3[C@@H]([C@@H](C)CCCC(C)(C)O)CC[C@@H]23)C[C@H]1O
Activity [7]: 7.8 mg/dL
Ratio EC50 [8]: 0.07
Ratio ED50 [9]: 0.2
Ki [10]: 0.02 nM
Activity [2]: 5.7
Activity [11]: 8.7 mg/dL
EC50 [12]: 0.4 nM
Activity [3]: 6.6 mg/dL
Ratio [13]: 14.5
Ratio [5]: 8.4
EC50 [14]: 0.02 nM
Ratio [15]: 8.5
Ratio Ki [16]: 0.2
Ratio [6]: 10
